Published values from different studies.
Each line is one published result; the experiments were not run side by side.
Read-out: metabolic stability

Structure (SMILES) | host | sample | tested at | pH | half-life
O=[N+]([O-])c1ccc(CNc2nc(NCc3cccc(C(F)(F)F)c3)nc3[nH]cnc23)cc1 | rat | liver microsomes | 1 µM | pH 7.4 | 17 min
CCc1cccc(CC)c1-n1c(C)c(C(=O)NC)cc(-c2nc(-c3ccc(Cl)cc3)cs2)c1=O | rat | liver microsomes | 1 µM | pH 7.4 | 1.5 min
CCOc1c(O)cc(Br)c2c1CN1CCc3cc(OCC(F)F)c(O)cc3[C@@H]1C2 | rat | liver S9 | 2 µM | pH 7.4 | 5.71 min
CCc1cccc(CC)c1-n1c(C)c(C(=O)N2CCNCC2)cc(-c2nc(-c3ccc(Cl)cc3)cs2)c1=O | rat | liver microsomes | 1 µM | pH 7.4 | > 30 min
CCCCN1C(=O)C(COC)NC(=O)C12CCN(Cc1ccc(Oc3ccccc3)cc1)CC2.Cl (stereo not drawn) | rat | liver microsomes | 5 µM |  | 16 min
N#Cc1ccc(C[C@@H](NC(=O)Nc2ccc(F)cc2)C(=O)N2CCc3ccc(F)cc32)cc1 | rat | liver microsomes | 10 µM | pH 7.4 | > 15 min
O=c1ccc2ccc(O)cc2o1 | rat | liver S9 | 2 µM | pH 7.4 | 6.54 min
CC(C)(C)C[C@@H]1N[C@@H](C(=O)N[C@H]2C[C@](C)(O)C2)[C@H](c2cccc(Cl)c2F)[C@]12C(=O)Nc1cc(Cl)ccc12 | rat | liver microsomes |  |  | > 60 min
O=C(OC(C(F)(F)F)C(F)(F)F)N1CCc2ccccc2C1 | rat | liver microsomes |  |  | 12 min
Cc1ccc2c(c1)nc(CCc1cccc3cccnc13)n2-c1ccccc1 | rat | liver microsomes | 1.5 µM |  | 0.87 min
O=C(N[C@H](Cc1c[nH]c2ccccc12)C(=O)Nc1ccncc1)c1ccc(-c2cc(F)ccc2F)cc1F | rat | liver microsomes |  |  | 17 min
O=C(O)c1ccccc1-c1c2cc(Cl)c(=O)cc-2oc2cc(O)c(Cl)cc12 | male Sprague-Dawley rat | liver microsomes |  |  | 250 min
O=C(OC(C(F)(F)F)C(F)(F)F)N1Cc2ccc(OCCN3CCOCC3)cc2C1 | rat | liver microsomes |  |  | 17 min
COc1ccc(CNC(=O)c2c(C)nc3cc(C)ccn23)cc1 | rat | liver microsomes |  |  | 19 min
N#Cc1cc(NC(=O)[C@H]2c3ccccc3C(=O)N(CC(F)(F)F)[C@@H]2c2cccnc2)ccc1F | rat | liver microsomes |  |  | > 240 min
